The values that follow come from ChEMBL document CHEMBL1126092, “Design, synthesis, and biological evaluation of novel 4-substituted 1-methyl-1,2,3,6-tetrahydropyridine analogs of MPTP” (J Med Chem, 1992).

The Vmax is the top rate of the reaction or transport when substrate is in excess. A word on the Km: it is the concentration of substrate that gives half-maximal velocity.

Common to all, as to settings: cattle
The target in data set [1] is T1, Amine oxidase [flavin-containing] B (Bos taurus, UniProt P56560).
T1 sequence (P56560 whole entry): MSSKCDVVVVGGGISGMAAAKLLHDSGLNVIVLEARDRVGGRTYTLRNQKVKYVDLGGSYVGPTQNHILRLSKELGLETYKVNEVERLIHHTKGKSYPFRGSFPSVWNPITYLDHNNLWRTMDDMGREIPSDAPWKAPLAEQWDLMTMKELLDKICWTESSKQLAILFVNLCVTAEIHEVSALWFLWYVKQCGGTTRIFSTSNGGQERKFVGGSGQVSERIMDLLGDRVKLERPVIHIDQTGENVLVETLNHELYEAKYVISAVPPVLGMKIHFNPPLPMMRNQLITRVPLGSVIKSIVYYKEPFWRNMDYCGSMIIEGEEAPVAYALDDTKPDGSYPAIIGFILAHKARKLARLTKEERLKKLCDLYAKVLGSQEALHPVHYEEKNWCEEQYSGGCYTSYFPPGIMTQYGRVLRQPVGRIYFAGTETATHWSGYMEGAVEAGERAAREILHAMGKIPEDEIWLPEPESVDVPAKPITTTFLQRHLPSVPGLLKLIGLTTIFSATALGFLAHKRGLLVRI
Nature of the data set: Selectivity ratio for Vmax and KM values against MAO-B enzyme from bovine liver mitochondria. A digest of the protocol: (§1)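 Bovine liver mitochondrial MAO-B, 0.05 unit/mL (unit = 1 μmol benzylamine→benzaldehyde per min; equivalent to 3.7 nmol protein), incubated at 37 °C in 0.1 M sodium phosphate pH 7.4. Reaction started by substrate addition, final 0.1–3.0 mM. Product formation monitored spectrophotometrically, initial rates taken 30–180 s after enzyme addition. Apparent Vmax and KM from double reciprocal plot.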

In data set [2] the target is T1, Amine oxidase [flavin-containing] B. Nature of the data set: (§2) Tested against Monoamine oxidase B enzyme from bovine liver mitochondria. A digest of the protocol:
as §1

Data set [3] concerns the target T2, Monoamine oxidase B (MAO-B) (Bos taurus, UniProt P56560).
T2 sequence (P56560 whole entry): T1 sequence (P56560 whole entry)
Described as §2. A digest of the protocol:
as §1

On to `CN1CC=C(OC(=O)N(C)C)CC1`, for which, in data set [1], the Ratio is on record as 57.

Turning to `CN1CC=C(Sc2ccccc2)CC1`, the Ratio in data set [1] stood at 3425.

For the molecule `CN1CC=C(c2ccccc2)CC1`, in data set [1], the Ratio is given as 523. The Vmax in data set [2] was determined as 204 nM/min. Besides, the Km in data set [3] came to 390 µM.

`CN1CC=C(OC(=O)N(C)c2ccccc2)CC1`: the Ratio in data set [1] was 67.

Regarding `CN1CC=C(Cc2ccccc2)CC1`, the Ratio in data set [1] worked out at 2674.

For `CN1CC=C(Oc2ccccc2)CC1`, the Ratio in data set [1] was 688.
